Columns and labels:
SARS-CoV-2 M^pro [1] = target: T1, SARS-CoV-2 M^pro (Severe acute respiratory syndrome coronavirus 2, UniProt P0DTD1); experiment: Enzymatic reversibility assay; assay type: biochemical; conditions: 10 μM Mpro, 100 μM compound, 180 min
Summary of the method: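 Recombinant Mpro (10 μM), E. coli-expressed, held with 100 μM test compound for 180 min, then split into four portions given different numbers of ultrafiltration rounds. Retained protease diluted to 0.5 μM final; activity measured; triplicates averaged.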

SARS-CoV-2 M^pro [2] = target: T1, SARS-CoV-2 M^pro; assay type: biochemical
SARS-CoV-2 M^pro [3] = target: T1, SARS-CoV-2 M^pro; experiment: Mass spectrometry; assay type: binding; conditions: 2 μM protease, 15 μM compound, on ice 3 h
Summary of the method: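 Mpro–test compound mixture kept on ice for 3 h, then run on a quadrupole-TOF LC-MS/MS system. Raw mass signal deconvoluted to total intact protein mass to detect adduct formation. Protein was recombinant, E. coli-expressed.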

MDCK cells = conditions: MTT
Vero cells = conditions: MTT
SARS-CoV-2 = conditions: lungs and nose of SARS-CoV-2 infected mice; cited from earlier work

Compound: NC(=S)N/N=C/c1ccc(-c2ccc(C(=O)O)c(O)c2)o1 [F8–B6, (E)-4-(5-((2-carbamothioylhydrazono)methyl)furan-2-yl)-2-hydroxybenzoic acid]
- Reversibility of inhibition after ultrafiltration (SARS-CoV-2 M^pro [1]): reversible inhibitor
- Mechanism of inhibition (overall, kinetic and mass spectrometry studies) (SARS-CoV-2 M^pro [2]): reversible covalent inhibitor
- Type of inhibition from Lineweaver-Burk plot (SARS-CoV-2 M^pro [2]; enzymatic kinetic assay, 3 h preincubation, varied substrate): non-competitive inhibitor
- Effect of prolonged incubation on inhibition (SARS-CoV-2 M^pro [2]; incubation 5, 30, 180 min (Fig. S3A-C)): time-dependent increase of inhibition activity
- Covalent binding by LC-MS/MS (SARS-CoV-2 M^pro [3]): covalently bonded

Compound: NC(=S)N/N=C/c1ccc(Cc2ccccc2)o1 [F8–B22, (E)-2-((5-benzylfuran-2-yl)methylene)hydrazine-1-carbothioamide]
- Cytotoxicity in MDCK cells (MDCK cells): low cytotoxicity
- Potency relative to initial compound F8 (SARS-CoV-2 M^pro [2]; ratio of IC50 values): 13 fold
- Cytotoxicity in Vero cells (Vero cells): low cytotoxicity

Compound: Cc1ccc(NC(=O)c2ccc(CN3CCN(C)CC3)cc2)cc1Nc1nc(-c2cccnc2)cs1 [Masitinib]
- Effect on coronavirus replication in infected mice (SARS-CoV-2): block the replication of coronavirus in the lungs and nose
